Screening results as filed in PubChem.
This is a sample that favours compounds with a hit; in the whole collection about 1.6% have one here.
NR2E3 ag-1: activates human photoreceptor nuclear receptor NR2E3. Q9Y5X4. GST-NR2E3/biotin-RetCOR TR-FRET, 1536-well. inhibition of corepressor binding, % at 4.78 µM. 320,000 compounds, 0.12% hits. AID 2300;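 active = percent inhibition above the cutoff of mean plus 3 SD of all tested compounds, set per screening campaign, cut at about 20% in these data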;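 also: 0% = DMSO wells and 100% = biotin wells as full block of FRET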
Target sequence (Q9Y5X4 whole entry, looked up): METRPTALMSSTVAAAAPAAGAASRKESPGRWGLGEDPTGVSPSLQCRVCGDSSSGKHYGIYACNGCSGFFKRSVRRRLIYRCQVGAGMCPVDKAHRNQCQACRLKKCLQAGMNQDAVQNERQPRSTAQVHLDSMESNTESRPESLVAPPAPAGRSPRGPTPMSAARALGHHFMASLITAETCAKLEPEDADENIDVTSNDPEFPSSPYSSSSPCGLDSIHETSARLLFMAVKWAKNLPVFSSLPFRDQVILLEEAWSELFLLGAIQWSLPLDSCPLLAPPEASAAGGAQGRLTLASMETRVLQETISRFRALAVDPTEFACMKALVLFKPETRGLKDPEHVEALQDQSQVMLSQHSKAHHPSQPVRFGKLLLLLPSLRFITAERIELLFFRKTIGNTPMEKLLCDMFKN
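Test system – NR2E3–RetCOR corepressor complex · Quantity – NR2E3 fusion 1.35 nM · Buffer or medium – Tris pH 7.5 · Incubation – Compound–protein incubation for 5 h at 4 °C · Technique – TR-FRET, Eu(K)-anti-GST donor, streptavidin-D2 acceptor, ex 340, em 617/671 nm · Evaluation – percent inhibition of 671/617 nm emission ratio versus biotin and DMSO controls · Plate – 1536-well format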
PG9 Ab binder: PG9 antibody binding by small molecule. TR-FRET gp120-PG9 antibody binding. inhibition, % at 6.7 µM. 360,000 compounds, 0.43% hits; in the data active = inhibition above about 8.5%
PKA-R2B activ: activators of human PKA-R2B complex | PKA-R2B holoenzyme dissociation, Cy5-IP20 fluorescence polarization; R2B truncated from residue 108, S112A mutant; 0% DMSO only, 100% 113 µM cGMP | activation, % at 11.4 µM | 340,000 compounds, 0.079% hits | AID 504700;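 active = activation above a cutoff set at the mean over all compounds plus 3 SD, cut at about 18% in these data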;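 also: higher means more holoenzyme dissociation and a rise in polarization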
Rev-erbA mod: modulates human Rev-erb alpha binding to DNA; P20393; Rev-erbα–FITC-DNA binding, fluorescence polarization, 90 min; 370,000 compounds, 0.79% hits; activity, % at 10 µM;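 active = activity above about 14%, limit read from the data; passing the limit was not always enough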;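 also: 0% = DMSO wells with 35 nM protein and 100% = DMSO wells with 750 nM protein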
NR2E3 ag-2: activates human NR2E3 receptor; CHO-S Gal4-NCOR/VP16-NR2E3 two-hybrid, luciferase; Q9Y5X4; inhibition of corepressor binding, % at 3.98 µM; 360,000 compounds, 0.35% hits;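 active = inhibition above the mean of all tested compounds plus 3 SD, cut at about 70% in these data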;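 also: 0% = DMSO with NR2E3 transfected cells and 100% = cells lacking NR2E3 construct; higher means lower luciferase signal from less NR2E3 corepressor binding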
PKA-R1A act: activates the PKA-R1A holoenzyme complex. P00514+P68181. PKA-R1A dissociation, Cy5-IP20 fluorescence polarization; scaled: DMSO 0%, 113 µM cGMP 100%. activation, % at 11.4 µM. 340,000 compounds, 0.083% hits. AID 504707;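 active = percent activation above the mean of all tested compounds plus 3 SD, cut at about 19% in these data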;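 also: higher means more PKAc released from R1A so a rise in polarization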
NR2E3 ag conf: confirmation of human NR2E3 agonists. 2,300 compounds, 51% hits. CHO-S mammalian two-hybrid NR2E3-NCOR, luciferase luminescence. shares compounds with NR2E3 ag-2. inhibition, % at 3.98 µM;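 active = average inhibition above a cutoff equal to the mean inhibition of all tested compounds plus one SD, cut at about 70% in these data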;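 also: 0% = DMSO in NR2E3 cells and 100% = DMSO in cells lacking NR2E3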
VP16 counter: GAL4-VP16 reporter inhibition in NR2E3 agonist counterscreen | shares compounds with NR2E3 ag-2 | CHO-S GAL4-VP16 luciferase reporter, luminescence | inhibition, % at 3.98 µM | 2,300 compounds, 29% hits | AID 624379;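 active = mean inhibition above a cutoff equal to the average over all tested compounds plus one standard deviation, cut at about 70% in these data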;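 also: luciferase from a UAS reporter driven by GAL4-VP16 transactivation; 0% = DMSO with VP16-transfected cells and 100% = DMSO with cells lacking VP16; higher means less reporter light so more repression of VP16 activity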
* = called active by the depositor; · = no result given.

SMILES | NR2E3 ag-1 | PG9 Ab binder | PKA-R2B activ | Rev-erbA mod | NR2E3 ag-2 | PKA-R1A act | NR2E3 ag conf | VP16 counter
COC(=O)C[C@H]1CC[C@@H]2[C@H](COc3ccc(NC(=O)C(C)C)cc3C(=O)N2C)O1 | · | · | · | 0 | · | · | · | ·
Cc1cccc(NC(=S)N=Nc2c(O)n(CN3CCOCC3)c3ccccc23)c1C | 0 | -1 | -1 | 4 | 72* | -1 | 15 | 22
Cc1ccc(C(=O)Nc2cccc(C(=O)NCc3ccco3)c2)cc1 | 0 | -3 | -1 | -4 | 56 | -5 | 19 | -4
CN(Cc1nccn1C)C(=O)c1cc(COc2ccc3ncccc3c2)on1 | -2 | 0 | -1 | 0 | 1 | -1 | · | ·
COc1ccc(C(=O)CSc2nnc(-c3cccs3)o2)cc1OC | · | · | · | 14 | · | · | · | ·
COc1cccc(C(=O)OCC(=O)NC2CCCc3ccccc32)c1O (configuration not stated) | · | 3 | -1 | -5 | -10 | -3 | · | ·
Cc1cccc(Nc2nc(NCc3ccco3)c3ccccc3n2)c1 | 5 | 0 | -6 | 7 | 74* | 8 | 100* | 87*
CN(CCOc1ccc(Cl)cc1)C(=O)c1cccc(S(=O)(=O)N2CCN(c3ccccc3)CC2)c1 | · | -1 | -6 | 3 | 85* | -8 | 92* | 81*
O=C(c1cccc(S(=O)(=O)N2CCN(c3ccc(F)cc3)CC2)c1)N1CCCCCCC1 | 0 | -2 | -2 | -8 | 52 | -9 | 43 | 43
O=C(NCCc1ccc(F)cc1)c1cc2ccccn2n1 | · | · | · | 1 | · | · | · | ·
COC(=O)Cn1c(=NC(=O)c2ccc(Cl)s2)sc2cc(C)ccc21 | -1 | 0 | -16 | 22 | -26 | 7 | · | ·
COc1ccc(NS(=O)(=O)c2ccc(C(=O)N3CCCCCC3)cc2)cc1 | · | 0 | -8 | -3 | 76* | 2 | 37 | 48
O=C(Nc1cc(S(=O)(=O)N2CCOCC2)ccc1O)c1ccc(NS(=O)(=O)c2ccc(Cl)s2)cc1 | 1 | 2 | -5 | 3 | 18 | -14 | · | ·
c1ccc2c(c1)oc1c(NCc3ccc4c(c3)OCO4)ncnc12 | 1 | · | -13 | · | 73* | -6 | 90* | 75*
Cc1ccc(S(=O)(=O)N2CCCCC2)cc1NCC(=O)Nc1ccc(Br)cc1F | · | 1 | 1 | -2 | 54 | 1 | 81* | 72*
CCC(C)c1ccc(C(C)NC(=S)NC2CCCCC2)cc1 (configuration not stated) | -1 | -3 | 8 | 5 | 85* | 7 | 57 | 48
CCN=C1NC(CCc2ccccc2)C(C(=O)OC)=C(C)N1Cc1ccccc1C(F)(F)F (configuration not stated) | · | -1 | · | 0 | · | · | · | ·
COc1cccc(CN(C)C(=O)c2cccc(S(=O)(=O)N3CCN(c4ccccc4)CC3)c2)c1OC | · | 1 | 7 | -3 | 55 | 3 | 81* | 58
Cc1ccc(NC(=O)c2cccc3c2-c2ccccc2C3=O)c(C)c1 | · | · | · | 1 | · | · | · | ·
NC(=S)N/N=C/c1c(O)ccc2ccccc12 | -2 | -3 | -6 | 2 | 75* | -2 | 2 | 10
O=C(C(=Cc1ccccc1)CN1CCCCC1)c1ccccc1 | · | -1 | -6 | -2 | 93* | 9 | 101* | 47
CCOC(=O)C1=C(C(=O)OCC)C2N(Cc3ccc(Br)cc3)c3ccccc3[C@@]23C[C@@H](C(=O)OC)N(S(=O)(=O)c2ccc(Br)cc2)C3=N1 (some centres not stated) | · | -3 | · | 2 | · | · | · | ·
C=CC[C@@]1(c2ccc(Br)cc2OC)Oc2ccccc2-c2nccnc21 | · | · | · | -5 | · | · | · | ·
COc1ccc(C[N+]2=C(N)NC3=C4CCCCC4n4c(=O)n(-c5ccccc5)c(=O)n4C3C2)c(OC)c1 (configuration not stated) | · | · | · | 8 | · | · | · | ·
COC(=O)C1CN(C2CCCC2)CCS(=O)(=O)N1Cc1cn(Cc2ccc(Cl)cc2)nn1 (configuration not stated) | · | · | · | -4 | · | · | · | ·
SMILES | NR2E3 ag-1 | PG9 Ab binder | PKA-R2B activ | Rev-erbA mod | NR2E3 ag-2 | PKA-R1A act | NR2E3 ag conf | VP16 counter
CCOC(=O)N1CCC(NC(=O)c2cc3sccc3n2CC)CC1 | 2 | -1 | 4 | -3 | -4 | -6 | · | ·
COc1ccc(CCNc2nc(-c3ccccn3)cs2)cc1OC | -1 | -1 | 5 | 2 | 68 | -3 | 10 | -40
CN(C)S(=O)(=O)c1ccc(C(=O)Nc2cc(S(=O)(=O)Nc3ccccc3Cl)ccc2N2CCCCC2)cc1 | 0 | 1 | 5 | 17 | 48 | 7 | 85* | 63
O=C(Nc1ccc(OC(F)(F)F)cc1)C1CCCN(S(=O)(=O)c2cccnc2)C1 (configuration not stated) | 1 | -1 | -16 | 3 | 49 | -2 | -19 | -12
Cc1ccc(NC(=O)NC(=O)COc2ccc(Cl)cc2Cl)c(C)c1 | 3 | 0 | 1 | 2 | 4 | 2 | · | ·
COc1cccc(CNCc2ccccc2OC)c1 | -2 | -1 | -4 | 0 | -17 | -10 | · | ·
COc1ccc(-c2noc(-c3ccc(Br)o3)n2)cc1OC | -1 | 0 | -1 | 0 | -21 | -1 | · | ·
O=C([C@@H]1C[C@H]1c1ccccc1)N1CC[C@H]2[C@H](CCCN2Cc2ccc(F)cc2)C1 | · | · | · | -4 | · | · | · | ·
c1nc(NCC2CCCCO2)c2cc(-c3ccc4c(c3)OCO4)ccc2n1 (configuration not stated) | · | · | · | -3 | · | · | · | ·
CC1C(=O)N(Cc2cn(CC3CCCCC3)nn2)CCS(=O)(=O)N1Cc1ccc(-c2ccc(Cl)cc2)cc1 (configuration not stated) | · | · | -1 | · | 59 | 4 | 32 | 34
COc1ccc([C@H]2OC(=O)C[C@H]2C(=O)N2CCCC2)cc1OC | · | · | · | 5 | · | · | · | ·
Cc1ccc(Cc2c(-c3ccc(C#N)cc3)nc3ccc(C)cn23)cc1 | · | 0 | · | -5 | · | · | · | ·
C#CCN1CC(N(C)CCOC(=O)c2occ3ccccc23)CS1(=O)=O (configuration not stated) | · | · | · | 3 | · | · | · | ·
COc1ccc(S[C@]2(C(=O)N3CCOCC3)CC(=O)N(C(=O)C3CC3)[C@@H]2c2ccc(OC)cc2)cc1 | · | · | · | -6 | · | · | · | ·
